Measured values pooled from the literature.
Lines come from different studies, so protocols differ.

O=C(/C=C/c1cn(Cc2cn(-c3ccnc4cc(Cl)ccc34)nn2)c2ccccc12)c1ccc(F)cc1  inhibition (Plasmodium falciparum; parasite growth, SYBR Green; 3D7; 10 µM, blood stage): 47.1%
Nc1ncnc2c1c(/C=C/C(=O)N1CCC(O)CC1)nn2CC1CCCC1  EC50 (FLO-1; cell growth or viability, resazurin; 5 days): > 30000 nM
CCN(CC)CCCC(C)Nc1ccnc2cc(Cl)ccc12 (stereo not drawn)  inhibition (Plasmodium falciparum; parasite growth, SYBR Green; 3D7; 25 nM, blood stage): 52.5%
Cn1cc2c3c1C(=O)C(NCCc1ccc(O)cc1)=CC3=[N+](C)CC2  IC50 (Plasmodium falciparum; parasite growth, SYBR Green; DD2; blood stage): 48.4 nM
CNc1ncc2c(/C=C/C(=O)N3CCC(OC)CC3)nn(CC3CCCO3)c2n1 (stereo not drawn)  EC50 (FLO-1; cell growth or viability, resazurin; 5 days): > 30000 nM
C=C(F)C(=O)N1CCN(c2nc(OC[C@@H]3CCCN3C)nc3c2CCN(c2cccc4cccc(Cl)c24)C3)C[C@@H]1CC#N  IC50 (KYSE-410; cell growth or viability, ATP luminescence; 3D culture): 107 nM
C=CC(=O)NC1CCN(c2ncc3ncnc(Nc4ccc(Oc5ccc6c(c5)ncn6C)c(C)c4)c3n2)CC1  EC50 (MDA-MB-453; cell growth or viability): 35.2 nM
O=C(/C=C/c1cn(Cc2cn(-c3ccnc4cc(Cl)ccc34)nn2)c2ccccc12)c1cccc([N+](=O)[O-])c1  inhibition (Plasmodium falciparum; parasite growth, SYBR Green; 3D7; 10 µM, blood stage): 36%
CCOC(Cn1nc(/C=C/C(=O)N2CCC(OC)CC2)c2cnc(NC)nc21)OCC  EC50 (FLO-1; cell growth or viability, resazurin; 5 days): > 30000 nM
O=C1C=C2NCCc3c[nH]c(c32)C1=O  IC50 (Plasmodium falciparum; parasite growth, SYBR Green; W2; blood stage): 25000 nM
O=C(/C=C/c1cn(Cc2cn(-c3ccnc4cc(Cl)ccc34)nn2)c2ccccc12)c1ccc([N+](=O)[O-])cc1  inhibition (Plasmodium falciparum; parasite growth, SYBR Green; 3D7; 5 µM, blood stage): 3.86%
CNc1ncc2c(/C=C/C(=O)N3CCCC(OC)C3)nn(Cc3cccc(C)c3)c2n1 (stereo not drawn)  EC50 (FLO-1; cell growth or viability, resazurin; 5 days): 13800 nM
O=C(NO)c1ccc(CNc2nc3cccc(-c4ccc5c(c4)OCO5)n3n2)cc1  GI50 (COLO 205; cell growth or viability, SRB): 630 nM
COc1cccc(C(=O)/C=C/c2cn(Cc3cn(-c4ccnc5cc(Cl)ccc45)nn3)c3ccccc23)c1  inhibition (Plasmodium falciparum; parasite growth, SYBR Green; 3D7; 5 µM, blood stage): 2.88%
COC1=CC2=[N+](C)CCc3c[nH]c(c32)C1=O  IC50 (Plasmodium falciparum; parasite growth, SYBR Green; DD2; blood stage): 1630 nM
